Usually IC50 stands for the concentration that inhibits the measured activity by half. As a reminder, the GI50 is the concentration that inhibits growth by half. Higher therefore signals lower sensitivity of the cells. By inhibition is commonly meant how much of the control response was suppressed.

The values below come from ChEMBL document CHEMBL3627648, “Synthesis and biochemical evaluation of benzoylbenzophenone thiosemicarbazone analogues as potent and selective inhibitors of cathepsin L” (Bioorg Med Chem, 2015).

Active and inactive are the calls of the source. The rule behind the calls is not given here.

The target in one data set is Cathepsin B (Homo sapiens, UniProt P07858). In words: Inhibition of human liver cathepsin B using Z-RR-AMC as substrate after 5 mins by fluorescence assay. The method in brief: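 Human liver cathepsin B (1 nM) was pre-incubated 5 min at 37 °C with inhibitor (final 10 µM to 10 pM). Substrate was 60 µM Z-RR-AMC in 120 mM sodium potassium phosphate pH 6.0 with 1 mM EDTA, 3 mM DTT, 0.01% Brij 35 and 2% DMSO. AMC fluorescence (ex 355/em 460 nm) was read for 5 min at 37 °C.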

For another data set, the system named is HUVEC. Kind of data set: Cytotoxicity against HUVEC cells after 48 hrs by SRB assay. It counts as cell-based. To be noted: human. The method in brief:
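SRB growth assay: HUVECs (pooled donors, passage ≤5) plated at 9,000 cells/well for 24 h, then exposed to ten-fold serial dilutions for 48 h. Cells were TCA-fixed and stained with 0.4% SRB, and absorbance read at 540 nm normalised to 630 nm.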

Data set [1] relates to MDA-MB-231. Kind of data set: Antiinvasive activity in human MDA-MB-231 cells at 10 uM after 24 hrs by inverted microscopic analysis. It counts as functional. Particulars: MDA-MB-231, 24 h. An outline of the steps:
(§1)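 MDA-MB-231 cells at 80% confluence, 50,000 per Matrigel-coated insert (8 µm PET membrane) in DMEM with 10 or 25 µM compound and 2% DMSO. The lower chamber held DMEM with 10% FBS as chemoattractant. After 24 h at 37 °C in 5% CO2, invaded cells were methanol-fixed, Diff-stained and counted by hand in ten fields at 40x. Values were normalised to the 2% DMSO vehicle; triplicate.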

Data set [2] deals with MDA-MB-231. Kind of data set: Antimigrative activity in human MDA-MB-231 cells at 25 uM after 24 hrs by inverted microscopic analysis. To be noted: MDA-MB-231, 24 h. Type of data set: functional. The method in brief:
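Transwell migration of MDA-MB-231 cells, run as for invasion but on 8 µm pore inserts without Matrigel. Each insert held 50,000 cells in DMEM with 25 µM compound and 2% DMSO, with 10% FBS DMEM below. After 24 h at 37 °C, cells were fixed, stained and counted by microscope. Values were normalised to the DMSO vehicle; triplicate.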

For data set [3], the system named is MDA-MB-231. Kind of data set: Antiinvasive activity in human MDA-MB-231 cells at 25 uM after 24 hrs by inverted microscopic analysis. Type of data set: functional. Particulars: for inhibition at 25 µM: MDA-MB-231, 24 h. The method in brief:
as §1

In data set [4] the target is T1, Procathepsin L (Homo sapiens, UniProt P07711). Kind of data set: Inhibition of human liver cathepsin L using Z-FR-AMC as substrate measured every 15 sec for 5 mins by fluorescence assay.
Target sequence in this assay (P07711 whole entry): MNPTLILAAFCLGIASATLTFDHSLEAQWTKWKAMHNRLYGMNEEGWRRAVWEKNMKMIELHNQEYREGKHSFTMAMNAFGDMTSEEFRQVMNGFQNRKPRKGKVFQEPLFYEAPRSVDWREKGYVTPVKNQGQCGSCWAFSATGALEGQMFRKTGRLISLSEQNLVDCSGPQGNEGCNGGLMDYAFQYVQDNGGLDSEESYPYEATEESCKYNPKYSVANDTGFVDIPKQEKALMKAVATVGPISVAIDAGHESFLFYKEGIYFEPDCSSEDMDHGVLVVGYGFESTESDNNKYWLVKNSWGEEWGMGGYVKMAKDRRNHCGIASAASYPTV
The subject of the next data set is Mus musculus. Kind of data set: Toxicity in C3H mouse derived mammary cancer cells implanted CDF1 mouse assessed as drug tolerability at 20 mg/kg, ip administered 5 consecutive days starting either on day of tumor implantation or when tumors reached 200 mm'3. Type of data set: organism-based, Cancer cell lines. Particulars: in vivo.
Data set [5] can be described thus: Antiinvasive activity in human PC3-ML cells at 25 uM after 24 hrs by microscopic analysis. It counts as functional. An outline of the steps: (§2)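 PC-3ML cells, a metastatic PC-3 subline, were seeded in serum-free medium into Matrigel-coated invasion inserts, with 10% FBS medium in the bottom chamber. At 24 h, cells that reached the membrane underside were stained and counted by microscope. Mean and standard error come from 3-5 independent experiments.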

The nature of data set [6]: Antiinvasive activity in human PC3-ML cells at 10 uM after 24 hrs by microscopic analysis. Type of data set: functional. The method in brief: as §2
A short description of data set [7]: Antitumor activity against C3H mouse derived mammary cancer cells implanted in CDF1 mouse assessed as time taken for tumors to reach 500 mm'3 at 20 mg/kg, ip administered 5 consecutive days starting either on day of tumor implantation or when tumors reached 200 mm'3 (reference value: 20.1 +/- 0.6 days). Type of data set: functional, Cancer cell lines. The method in brief: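 Female CDF1 mice, 10-14 weeks old, had minced C3H mammary carcinoma tissue (5-10 µl) implanted in the right rear foot. Dosing was 20 mg/kg i.p. at 0.02 ml/g, dissolved in Tween80 and diluted to 10% with saline, given daily for 5 days. Tumour volume was followed daily to find days to reach 500 mm3. Groups had 5-8 mice; mean ±1 S.E.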

Data set [8] can be described thus: Antiinvasive activity in human PC3-ML cells at 1 uM after 24 hrs by microscopic analysis. Type of data set: functional. The method in brief: as §2
The nature of data set [9]: Antiinvasive activity in human PC3-ML cells at 5 uM after 24 hrs by microscopic analysis. It counts as functional. An outline of the steps: as §2
Data set [10] concerns the target T1, Procathepsin L. Kind of data set: Inhibition of human liver cathepsin L using Z-FR-AMC as substrate at 10000 nM measured every 15 sec for 5 mins by fluorescence assay. An outline of the steps: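 Human liver cathepsin L (1 nM) was pre-incubated 5 min at 25 °C with 10 µM inhibitor or vehicle. Substrate was 50 µM Z-FR-AMC in 100 mM NaOAc pH 5.5 with 1 mM EDTA, 3 mM DTT, 0.01% Brij 35 and 2% DMSO.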
Target sequence in this assay (P07711 114-333 limits assumed): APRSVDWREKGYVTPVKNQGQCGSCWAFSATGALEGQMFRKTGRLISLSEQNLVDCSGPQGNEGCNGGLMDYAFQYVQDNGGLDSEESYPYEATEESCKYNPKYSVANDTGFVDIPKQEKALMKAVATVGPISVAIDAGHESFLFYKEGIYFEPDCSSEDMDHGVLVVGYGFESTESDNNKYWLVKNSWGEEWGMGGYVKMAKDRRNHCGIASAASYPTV

In the case of `NC(=S)N/N=C(\c1cc(Br)cc(C(=O)c2ccccc2F)c1)c1ccccc1F`, the IC50 against Cathepsin B is more than 10 µM; against Procathepsin L [4] it was 0.00812 µM. The same compound came in with a GI50 in the data set on HUVEC of more than 85.9 µM. In the data set with MDA-MB-231 [1], the inhibition at 10 µM is 70%. For the same compound, the inhibition at 25 µM in the data set with MDA-MB-231 [2] is more than 50%. In addition, the inhibition result with MDA-MB-231 [3] was “Active”.

`NC(=S)N/N=C(\c1ccccc1)c1cccc(C(=O)c2ccccc2)c1`: the values for the IC50 on Cathepsin B and at Procathepsin L [4] were more than 10 µM and 0.00985 µM, respectively. Besides, in the data set with Mus musculus, the Activity entry was “Non-toxic”. The same compound came in with a GI50 in the data set on HUVEC of 53.3 µM. The inhibition at 25 µM in [5] stood at 53%; in the data set with MDA-MB-231 [2], 80%; with MDA-MB-231 [3] it was 30%. Also, in [6], the inhibition at 10 µM came to 37%. In [7], the Time was 22.1 days.

Take `NC(=S)N/N=C(\c1cccc(O)c1)c1cc(Br)cc(C(=O)c2cccc(O)c2)c1`: the results for the IC50 on Cathepsin B and on Procathepsin L [4] were more than 10 µM and 0.0716 µM, respectively. The same compound returned a GI50 in the data set with HUVEC of 13.3 µM.

For the compound `COc1ccc(C(=O)c2cccc(/C(=N/NC(N)=S)c3ccc(OC)cc3)c2)cc1`, the IC50 against Cathepsin B is more than 10 µM; at Procathepsin L [4], 5.12 µM.

In the case of `NC(=S)N/N=C(\c1ccccc1)c1cccc(C(O)c2ccccc2)c1` (stereo not given), the 50% inhibitory concentration (IC50) on Cathepsin B is more than 10 µM; against Procathepsin L [4], 0.0238 µM.

In the case of `NC(=S)N/N=C(\c1ccc(F)cc1)c1cccc(C(=O)c2ccc(F)cc2)c1`, the results for the IC50 at Cathepsin B and against Procathepsin L [4] were more than 10 µM and 0.0144 µM, respectively. The 50% growth inhibitory concentration (GI50) in the data set on HUVEC is more than 126 µM. The compound also came in with an inhibition at 1 µM in data set [8] of 59%. In the data set on MDA-MB-231 [1], the inhibition at 10 µM amounted to 15%. For the same compound, the inhibition at 25 µM with MDA-MB-231 [2] was more than 50%; in the data set with MDA-MB-231 [3] it was 60%. The same compound registered an inhibition at 5 µM in data set [9] of 92%.

Consider `CC(C)Oc1ccc(C(=O)c2cccc(/C(=N/NC(N)=S)c3ccc(OC(C)C)cc3)c2)cc1`, for which the IC50 at Cathepsin B and against Procathepsin L [4] was more than 10 µM throughout.

For `CC(C)C[C@H](NC(=O)[C@@H]1O[C@H]1C(=O)O)C(=O)NCCCCN=C(N)N`, the inhibition at 10 µM with MDA-MB-231 [1] was 60%.

In turn, `CC(=O)O[C@H]1C(=O)[C@@]2(C)[C@H]([C@H](OC(=O)c3ccccc3)[C@]3(O)C[C@H](OC(=O)[C@H](O)[C@@H](NC(=O)c4ccccc4)c4ccccc4)C(C)=C1C3(C)C)[C@]1(OC(C)=O)CO[C@@H]1C[C@@H]2O` [PACLITAXEL] registered a GI50 with HUVEC of 0.00148 µM.

In the case of `NC(=S)N/N=C(\c1cccc(Br)c1)c1cc(Br)cc(C(=O)c2cccc(Br)c2)c1`, the IC50 was more than 10 µM on Cathepsin B and 10.3 µM at Procathepsin L [4].

For the compound `NC(=S)N/N=C(\c1ccc(Br)cc1)c1cccc(C(=O)c2ccc(Br)cc2)c1`, the IC50 at Cathepsin B is more than 10 µM; at Procathepsin L [4], 1.52 µM.

Regarding `NC(=S)N/N=C(\c1ccc(Br)cc1)c1cccc(/C(=N/NC(N)=S)c2ccc(Br)cc2)c1`, the IC50 against Cathepsin B and at Procathepsin L [4] was more than 10 µM throughout.

Regarding `Cc1cccc(C(=O)c2cccc(/C(=N/NC(N)=S)c3cccc(C)c3)c2)c1`, the IC50 on Cathepsin B is more than 10 µM; against Procathepsin L [4], 0.654 µM.

On to `NC(=S)N/N=C(\c1ccccc1)c1cc(C(=O)c2ccccc2)cc(C(=O)c2ccccc2)c1`, for which the results for the IC50 against Cathepsin B and against Procathepsin L [4] were more than 10 µM and 0.056 µM, respectively.

As for `NC(=S)N/N=C(\c1ccc(O)cc1)c1cccc(C(=O)c2ccc(O)cc2)c1`, the half-inhibitory concentration (IC50) on Cathepsin B is more than 10 µM; against Procathepsin L [4] it was 0.34 µM.

`COc1cccc2c1C(=O)c1c(O)c3c(c(O)c1C2=O)C[C@@](O)(C(=O)CO)C[C@@H]3O[C@H]1C[C@H](N)[C@H](O)[C@H](C)O1` [DOXORUBICIN]: growth in the data set on HUVEC was halved (GI50) at 0.0268 µM.

Consider `NC(=S)N/N=C(\c1cccc(Br)c1)c1cc(O)cc(C(=O)c2cccc(Br)c2)c1`, for which the IC50 on Cathepsin B was more than 10 µM; against Procathepsin L [4] it was 10 µM. Besides, the inhibition on Procathepsin L [10] stood at 56.9%.
